Assay results: ChEMBL document CHEMBL1629527, “In vitro antifungal activities of bis(alkylpyridinium)alkane compounds against pathogenic yeasts and molds” (Antimicrob Agents Chemother, 2010)

Key:
[1] = system: Cryptococcus neoformans; experiment: Antifungal activity against Cryptococcus neoformans after 24 to 72 hrs by broth microdilution method; assay type: functional
Method in brief: (§1)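 Broth microdilution MIC per CLSI M27-A3 (yeasts) or M38-A2 (molds). RPMI 1640 with L-glutamine, without bicarbonate, buffered to pH 7.0 with 0.165 M MOPS. Final test range for the compounds was 0.175–87.5 μM. Incubation at 35°C with visual reading at 24–72 h. MIC was the lowest concentration giving 100% inhibition versus the growth control (azoles 50% or 100%, by organism). Each isolate was run in duplicate in two independent experiments.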

[2] = system: Cryptococcus gattii species complex; experiment: Antifungal activity against Cryptococcus gattii after 24 to 72 hrs by broth microdilution method; assay type: functional, Cryptococcus bacillisporus; method in brief: as §1
[3] = system: Candida tropicalis; experiment: Antifungal activity against Candida tropicalis after 48 to 72 hrs; assay type: functional
Method in brief: (§2)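 MFC: after the MIC read, 30-μl aliquots from each well without visible growth were plated onto Sabouraud dextrose agar and incubated at 35°C. Reading was at 48–72 h for yeasts and up to 7 days for molds. MFC was the lowest concentration with no colonies.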

[4] = system: Candida parapsilosis; experiment: Antifungal activity against Candida parapsilosis after 48 to 72 hrs; assay type: functional; method in brief: as §2
[5] = system: Pichia kudriavzevii; experiment: Antifungal activity against Candida krusei after 48 to 72 hrs; assay type: functional; method in brief: as §2
[6] = system: Candida dubliniensis; experiment: Antifungal activity against Candida dubliniensis after 48 to 72 hrs; assay type: functional; method in brief: as §2
[7] = system: Meyerozyma guilliermondii; experiment: Antifungal activity against Candida guilliermondii after 48 to 72 hrs; assay type: functional; method in brief: as §2
[8] = system: Cryptococcus gattii species complex; experiment: Antifungal activity against Cryptococcus gattii after 48 to 72 hrs; assay type: functional, Cryptococcus bacillisporus; method in brief: as §2
[9] = Toxicity against human erythrocytes assessed as hemolysis; assay type: cell-based, Erythrocyte
[10] = system: Rhizopus arrhizus; experiment: Antifungal activity against Rhizopus oryzae 05-203111 after 48 to 72 hrs; assay type: functional
Method in brief: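 After the broth microdilution MIC read, suspension from every well without visible growth was plated onto Sabouraud dextrose agar and incubated at 35°C, up to 7 days for molds. MFC was taken as the lowest drug concentration with no colonies.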

[11] = system: Candida tropicalis; experiment: Antifungal activity against Candida tropicalis after 24 to 72 hrs by broth microdilution method; assay type: functional; method in brief: as §1
[12] = system: Nakaseomyces glabratus; experiment: Antifungal activity against Candida glabrata after 24 to 72 hrs by broth microdilution method; assay type: functional; method in brief: as §1
[13] = system: Candida parapsilosis; experiment: Antifungal activity against Candida parapsilosis after 24 to 72 hrs by broth microdilution method; assay type: functional; conditions: Lodderomyces parapsilosis; method in brief: as §1
[14] = system: Pichia kudriavzevii; experiment: Antifungal activity against Candida krusei after 24 to 72 hrs by broth microdilution method; assay type: functional; method in brief: as §1
[15] = system: Candida dubliniensis; experiment: Antifungal activity against Candida dubliniensis after 24 to 72 hrs by broth microdilution method; assay type: functional; method in brief: as §1
[16] = system: Cryptococcus neoformans; experiment: Antifungal activity against Cryptococcus neoformans 05-202523 after 48 to 72 hrs; assay type: functional; method in brief: as §2
[17] = system: Exophiala spinifera; experiment: Antifungal activity against Exophiala spinifera 03-200803 after 24 to 72 hrs by broth microdilution method; assay type: functional
Method in brief: (§3)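 Mold isolates subcultured on potato dextrose agar, then tested by CLSI M38-A2 broth microdilution in RPMI 1640 (L-glutamine, no bicarbonate) buffered to pH 7.0 with 0.165 M MOPS. Compounds were dissolved in water and tested at a final 0.175–87.5 μM. Plates were incubated at 35°C. MIC was read visually as the lowest concentration giving 100% inhibition versus the growth control. Each isolate was run in duplicate in two independent experiments.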

[18] = system: Fusarium solani; experiment: Antifungal activity against Fusarium solani 04-203102 after 24 to 72 hrs by broth microdilution method; assay type: functional; method in brief: as §3
[19] = Antifungal activity against Paecilomyces lilacinus 05-200601 after 24 to 72 hrs by broth microdilution method; assay type: functional; conditions: Purpureocillium lilacinum; method in brief: as §3
[20] = system: Rhizopus arrhizus; experiment: Antifungal activity against Rhizopus oryzae 05-203111 after 24 to 72 hrs by broth microdilution method; assay type: functional; method in brief: as §3
[21] = system: Aspergillus fumigatus; experiment: Antifungal activity against Aspergillus fumigatus 05-203114 after 24 to 72 hrs by broth microdilution method; assay type: functional; method in brief: as §1
[22] = system: Aspergillus flavus; experiment: Antifungal activity against Aspergillus flavus ATCC 204304 after 24 to 72 hrs by broth microdilution method; assay type: functional; method in brief: as §1
[23] = system: Aspergillus flavus; experiment: Antifungal activity against Aspergillus flavus 05-203758 after 24 to 72 hrs by broth microdilution method; assay type: functional; method in brief: as §1
[24] = system: Lomentospora prolificans; experiment: Antifungal activity against Scedosporium prolificans 05-203060 after 24 to 72 hrs by broth microdilution method; assay type: functional; method in brief: as §3
[25] = system: Scedosporium apiospermum; experiment: Antifungal activity against Scedosporium apiospermum 05-203100 after 24 to 72 hrs by broth microdilution method; assay type: functional; method in brief: as §3
[26] = system: Cunninghamella bertholletiae; experiment: Antifungal activity against Cunninghamella bertholletiae 99-12187 after 24 to 72 hrs by broth microdilution method; assay type: functional; method in brief: as §1
[27] = system: Lichtheimia corymbifera; experiment: Antifungal activity against Absidia corymbifera 04-200170 after 24 to 72 hrs by broth microdilution method; assay type: functional; method in brief: as §1
[28] = system: Aspergillus fumigatus; experiment: Antifungal activity against Aspergillus fumigatus ATCC 204305 after 24 to 72 hrs by broth microdilution method; assay type: functional; method in brief: as §1
[29] = system: Cryptococcus gattii species complex; experiment: Antifungal activity against Cryptococcus gattii 05-200122 after 24 to 72 hrs by broth microdilution method; assay type: functional, Cryptococcus bacillisporus; method in brief: as §1
[30] = system: Cryptococcus neoformans; experiment: Antifungal activity against Cryptococcus neoformans 05-202523 after 24 to 72 hrs by broth microdilution method; assay type: functional; method in brief: as §1
[31] = system: Cryptococcus neoformans; experiment: Antifungal activity against Cryptococcus neoformans ATCC 90112 after 24 to 72 hrs by broth microdilution method; assay type: functional; method in brief: as §1
[32] = system: Nakaseomyces glabratus; experiment: Antifungal activity against Candida glabrata 04-202345 after 24 to 72 hrs by broth microdilution method; assay type: functional; method in brief: as §1
[33] = system: Candida parapsilosis; experiment: Antifungal activity against Candida parapsilosis 04-202398 after 24 to 72 hrs by broth microdilution method; assay type: functional; conditions: Lodderomyces parapsilosis; method in brief: as §1
[34] = system: Candida parapsilosis; experiment: Antifungal activity against Candida parapsilosis ATCC 22019 after 24 to 72 hrs by broth microdilution method; assay type: functional; conditions: Lodderomyces parapsilosis; method in brief: as §1
[35] = system: Pichia kudriavzevii; experiment: Antifungal activity against Candida krusei ATCC 6258 after 24 to 72 hrs by broth microdilution method; assay type: functional; method in brief: as §1
[36] = system: Candida albicans; experiment: Antifungal activity against Candida albicans ATCC 10231 after 24 to 72 hrs by broth microdilution method; assay type: functional; method in brief: as §1
[37] = system: Candida albicans; experiment: Antifungal activity against Candida albicans ATCC 90028 after 24 to 72 hrs by broth microdilution method; assay type: functional; method in brief: as §1

MIC [1]: 3.83 µg/mL
MIC50 [1]: 2.94 µg/mL
MIC90 [1]: 5.87 µg/mL
MIC [2]: 1.81 µg/mL
MIC50 [2]: 1.48 µg/mL
MIC90 [2]: 2.94 µg/mL
MIC [11]: 0.746 µg/mL
MIC50 [11]: 0.75 µg/mL
MIC90 [11]: 1.47 µg/mL
MIC [12]: 0.975 µg/mL
MIC50 [12]: 1.47 µg/mL
MIC90 [12]: 1.47 µg/mL
MIC [13]: 23.5 µg/mL
MIC50 [13]: 23.5 µg/mL
MIC90 [13]: 23.5 µg/mL
MIC [14]: 3.38 µg/mL
MIC50 [14]: 2.94 µg/mL
MIC90 [14]: 5.87 µg/mL
MIC [15]: 2.22 µg/mL
MIC50 [15]: 1.47 µg/mL
MIC90 [15]: 2.93 µg/mL
MIC [17]: 0.74 µg/mL
MIC [18]: 47.3 µg/mL
MIC [19]: > 47.3 µg/mL
MIC [20]: 5.9 µg/mL
MIC [21]: > 47.3 µg/mL
MIC [22]: > 47.3 µg/mL
MIC [23]: > 47.3 µg/mL
MIC [24]: 1.48 µg/mL
MIC [25]: 11.8 µg/mL
MIC [26]: > 47.3 µg/mL
MIC [27]: > 47.3 µg/mL
MIC [28]: > 47.3 µg/mL
MIC [29]: 1.48 µg/mL
MIC [30]: 11.8 µg/mL
MIC [31]: 11.8 µg/mL
MIC [32]: 1.5 µg/mL
MIC [33]: 47.3 µg/mL
MIC [34]: 1.48 µg/mL
MIC [35]: 5.9 µg/mL
MIC [36]: 1.48 µg/mL
MIC [37]: 1.48 µg/mL
SMILES: C=CCCCc1cc[n+](CCCCCCCCCCCC[n+]2ccc(CCCC=C)cc2)cc1.[Cl-].[Cl-]
MFC50 [3]: 0.75 µg/mL
MFC90 [3]: 1.47 µg/mL
MFC ([3]; Candida tropicalis): 0.37 µg/mL
MFC50 [4]: 23.5 µg/mL
MFC90 [4]: 23.5 µg/mL
MFC ([4]; Lodderomyces parapsilosis): 23.5 µg/mL
MFC50 [5]: 5.87 µg/mL
MFC90 [5]: 11.74 µg/mL
MFC ([5]; Pichia kudriavzevii): 0.75 µg/mL
MFC50 [6]: 2.93 µg/mL
MFC90 [6]: 2.93 µg/mL
MFC ([6]; Candida dubliniensis): 1.47 µg/mL
MFC50 [7]: 1.47 µg/mL
MFC90 [7]: 5.87 µg/mL
MFC ([7]; Meyerozyma guilliermondii): 0.75 µg/mL
MFC50 [8]: 2.94 µg/mL
MFC90 [8]: 2.94 µg/mL
MFC ([8]; Cryptococcus gattii species complex): 2.94 µg/mL
HC50 [9]: > 129 µM
IC50 [9]: > 48 µM
MFC [10]: 23.7 µg/mL
MFC [16]: 23.7 µg/mL
